The values below come from ChEMBL document CHEMBL2346589, “Fragment-based drug discovery of 2-thiazolidinones as inhibitors of the histone reader BRD4 bromodomain” (J Med Chem, 2013).

A word on the IC50: it is the concentration needed to halve the response being measured. High values mean lower potency, low ones higher potency. As usually defined, the inhibition is how much of the control response was suppressed. The GI50 is the concentration that inhibits growth by half. A lower GI50 goes with greater sensitivity of the cells.

Series [1] concerns the target T1, Bromodomain-containing protein 4 (Homo sapiens, UniProt O60885). As to the kind of experiment: Displacement of FITC-labeled (+)-JQ1 from bromodomain BRD4(1) (unknown origin) expressed in Escherichia coli BL21(DE3) after 4 hrs by fluorescence anisotropy assay. The procedure, abridged:
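BRD4(1), His6-tagged, expressed in E. coli BL21(DE3) codon plus RIL, Ni-NTA purified, tag removed with TEV, then gel filtration. Varied compound concentrations, DMSO 5‰ final. 4 h equilibration in the dark at room temperature. IC50 from two independent experiments.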

Series [2] deals with T1, Bromodomain-containing protein 4. In words: Inhibition of bromodomain BRD4-mediated c-myc mRNA expression in human HT-29 cells at 10 uM after 24 hrs by RT-qPCR analysis relative to control. Format: cell-based. The procedure, abridged: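 HT-29 cells (McCoy's 5A, 10% FBS, 37 °C, 5% CO2) seeded in six-well plates overnight, then exposed 24 h to compound at 10 μM final (DMSO stock diluted in saline). Total RNA extracted with Trizol, reverse-transcribed, and quantified by RT-qPCR. c-myc levels normalised to β-actin and expressed relative to untreated control. Three independent experiments, mean ± SD.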
Background: Quantitative PCR measures a nucleic acid by following its amplification.

A further series has as its system HT-29. In words: Growth inhibition of human HT-29 cells after 72 hrs by sulforhodamine B assay. Format: functional. The note with it: HT-29, 72 h. A digest of the protocol: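 HT-29 cells in McCoy's 5A with 10% FBS at 37 °C, 5% CO2. DMSO stocks (0.01 mol/L) diluted in normal saline. Graded concentrations applied in triplicate for 72 h, then SRB staining with A560 read-out. Inhibition rate from A560 treated/control. GI50 from four independent experiments, mean ± SD.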
(Sulforhodamine B stains cellular protein and so reports cell mass.)

For the next series, the target named is CYP2C19 (Homo sapiens, UniProt P33261). As to the kind of experiment: Inhibition of CYP2C19 (unknown origin)-mediated mephenytoin metabolite conversion at 10 uM after 20 mins relative to control. In kind it is ADME. The conditions noted are these: probe mephenytoin. The procedure, abridged:
(§1)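 Human liver microsomes at 0.2 mg/mL in 100 mM phosphate pH 7.4 with 1 mM NADPH. Probe cocktail: midazolam 10 μM, dextromethorphan 10 μM, diclofenac 20 μM, phenacetin 100 μM, mephenytoin 100 μM. Test compound at 10 μM; PBS as negative control. 5 min preincubation at 37 °C, then 20 min reaction started with an NADPH-generating system. Metabolite formation expressed relative to PBS.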

A further series has as its target T2, CYP1A2 (Homo sapiens, UniProt P05177).
T2 sequence (P05177 whole entry): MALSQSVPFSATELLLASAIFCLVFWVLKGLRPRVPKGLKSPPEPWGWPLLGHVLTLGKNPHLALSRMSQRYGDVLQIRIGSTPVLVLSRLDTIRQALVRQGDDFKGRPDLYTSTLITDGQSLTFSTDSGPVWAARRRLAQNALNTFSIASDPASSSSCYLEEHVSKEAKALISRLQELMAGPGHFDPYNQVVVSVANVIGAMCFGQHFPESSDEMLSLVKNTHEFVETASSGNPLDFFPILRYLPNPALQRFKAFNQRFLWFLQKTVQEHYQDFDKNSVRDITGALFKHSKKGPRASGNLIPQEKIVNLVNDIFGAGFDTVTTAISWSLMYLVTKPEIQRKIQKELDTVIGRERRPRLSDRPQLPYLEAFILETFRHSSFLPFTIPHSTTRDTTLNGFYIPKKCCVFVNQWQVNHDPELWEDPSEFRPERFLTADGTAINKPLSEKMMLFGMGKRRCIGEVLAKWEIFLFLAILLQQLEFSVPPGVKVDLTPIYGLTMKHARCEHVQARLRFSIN
In words: Inhibition of CYP1A2 (unknown origin)-mediated phenacetin metabolite conversion at 10 uM after 20 mins relative to control. In kind it is ADME. The note with it: probe phenacetin. The procedure, abridged: as §1

In the next series the target is CYP2C9 (Homo sapiens, UniProt P11712). As to the kind of experiment: Inhibition of CYP2C9 (unknown origin)-mediated diclofenac metabolite conversion at 10 uM after 20 mins relative to control. Format: ADME. The note with it: probe diclofenac. A digest of the protocol:
as §1

For the next series, the target named is CYP2D6 (Homo sapiens, UniProt P10635). In words: Inhibition of CYP2D6 (unknown origin)-mediated dextromethorphan metabolite conversion at 10 uM after 20 mins relative to control. In kind it is ADME. The note with it: probe dextromethorphan. The procedure, abridged: as §1
A further series deals with CYP3A4 (Homo sapiens, UniProt P08684). As to the kind of experiment: Inhibition of CYP3A4 (unknown origin)-mediated midazolam metabolite conversion at 10 uM after 20 mins relative to control. The note with it: probe midazolam. In kind it is ADME. The procedure, abridged: as §1
Series [3] can be described thus: Intrinsic clearance in mouse liver microsomes at 1 uM after 5 mins by LC/MS/MS analysis. The note with it: read-out: CLH. In kind it is ADME, Microsome. For orientation: Microsomes from liver hold many membrane-bound enzymes, among them those of drug oxidation.
Series [4] in a line: Intrinsic clearance in human liver microsomes at 1 uM after 5 mins by LC/MS/MS analysis. In kind it is ADME, Microsome. The note with it: read-out: CLH. The procedure, abridged: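 Liver microsomes at 0.5 mg/mL with 1 μM compound in 0.1 M phosphate pH 7.4, 1 mM EDTA, 5 mM MgCl2. Preincubated 5 min at 37 °C, then started with 1 mM NADPH. Sampled at 0, 5, 10 and 30 min, quenched with cold acetonitrile. Parent remaining measured by LC/MS/MS.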

In series [5] the target is T1, Bromodomain-containing protein 4. In words: Displacement of FITC-labeled (+)-JQ1 from bromodomain BRD4(1) (unknown origin) expressed in Escherichia coli BL21(DE3) at 50 uM after 4 hrs by fluorescence anisotropy assay relative to control. The procedure, abridged: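 Same BRD4(1) fluorescence anisotropy competition set-up: 45 nM protein, 5 nM FITC-(+)-JQ1 tracer, HEPES pH 7.4/CHAPS buffer, 4 h in the dark at room temperature, ex 485/em 530 nm. Single ligand concentration of 50 μM, reported as percent inhibition.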

SMILES strings stand for the structures. Bounds are passed on as bounds.

CYP2C19, sequence (P33261 whole entry): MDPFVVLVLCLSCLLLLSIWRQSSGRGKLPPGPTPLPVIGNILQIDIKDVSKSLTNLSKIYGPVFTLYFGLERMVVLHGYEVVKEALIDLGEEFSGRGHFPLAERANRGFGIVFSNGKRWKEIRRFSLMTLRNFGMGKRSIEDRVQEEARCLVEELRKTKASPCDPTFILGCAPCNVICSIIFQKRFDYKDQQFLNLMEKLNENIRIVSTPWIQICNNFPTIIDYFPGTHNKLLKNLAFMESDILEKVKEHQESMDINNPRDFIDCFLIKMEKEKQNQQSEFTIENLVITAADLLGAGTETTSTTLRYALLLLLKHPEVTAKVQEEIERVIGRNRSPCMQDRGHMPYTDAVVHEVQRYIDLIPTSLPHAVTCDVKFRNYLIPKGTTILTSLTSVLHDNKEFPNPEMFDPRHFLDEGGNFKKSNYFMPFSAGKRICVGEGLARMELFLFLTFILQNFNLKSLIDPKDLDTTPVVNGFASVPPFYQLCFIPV
CYP3A4, sequence (P08684 whole entry): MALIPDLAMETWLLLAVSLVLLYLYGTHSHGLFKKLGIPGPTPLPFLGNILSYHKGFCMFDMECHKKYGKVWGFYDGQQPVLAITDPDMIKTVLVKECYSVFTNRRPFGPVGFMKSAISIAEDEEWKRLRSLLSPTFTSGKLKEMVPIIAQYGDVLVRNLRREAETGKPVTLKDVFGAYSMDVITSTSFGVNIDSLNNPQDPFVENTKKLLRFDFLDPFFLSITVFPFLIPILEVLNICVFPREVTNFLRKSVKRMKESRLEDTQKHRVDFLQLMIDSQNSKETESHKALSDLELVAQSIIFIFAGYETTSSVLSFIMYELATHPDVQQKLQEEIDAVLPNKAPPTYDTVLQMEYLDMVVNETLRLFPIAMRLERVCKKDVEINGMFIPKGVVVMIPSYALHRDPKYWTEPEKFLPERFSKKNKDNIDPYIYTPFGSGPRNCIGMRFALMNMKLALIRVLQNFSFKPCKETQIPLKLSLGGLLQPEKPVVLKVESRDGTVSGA
CYP2C9, sequence (P11712 whole entry): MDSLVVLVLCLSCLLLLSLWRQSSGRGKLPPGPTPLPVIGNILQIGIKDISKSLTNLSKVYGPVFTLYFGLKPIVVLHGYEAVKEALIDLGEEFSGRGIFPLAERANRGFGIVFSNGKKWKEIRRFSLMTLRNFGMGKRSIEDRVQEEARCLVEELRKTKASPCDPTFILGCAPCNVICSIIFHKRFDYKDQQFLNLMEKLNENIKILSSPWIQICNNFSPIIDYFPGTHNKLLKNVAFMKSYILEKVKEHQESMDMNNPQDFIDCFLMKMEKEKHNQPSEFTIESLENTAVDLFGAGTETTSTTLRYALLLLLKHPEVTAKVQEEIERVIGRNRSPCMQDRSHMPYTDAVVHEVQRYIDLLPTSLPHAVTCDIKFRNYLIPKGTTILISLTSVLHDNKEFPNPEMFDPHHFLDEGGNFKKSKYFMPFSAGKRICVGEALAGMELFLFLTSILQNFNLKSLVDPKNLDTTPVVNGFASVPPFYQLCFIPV
CYP2D6, sequence (P10635 whole entry): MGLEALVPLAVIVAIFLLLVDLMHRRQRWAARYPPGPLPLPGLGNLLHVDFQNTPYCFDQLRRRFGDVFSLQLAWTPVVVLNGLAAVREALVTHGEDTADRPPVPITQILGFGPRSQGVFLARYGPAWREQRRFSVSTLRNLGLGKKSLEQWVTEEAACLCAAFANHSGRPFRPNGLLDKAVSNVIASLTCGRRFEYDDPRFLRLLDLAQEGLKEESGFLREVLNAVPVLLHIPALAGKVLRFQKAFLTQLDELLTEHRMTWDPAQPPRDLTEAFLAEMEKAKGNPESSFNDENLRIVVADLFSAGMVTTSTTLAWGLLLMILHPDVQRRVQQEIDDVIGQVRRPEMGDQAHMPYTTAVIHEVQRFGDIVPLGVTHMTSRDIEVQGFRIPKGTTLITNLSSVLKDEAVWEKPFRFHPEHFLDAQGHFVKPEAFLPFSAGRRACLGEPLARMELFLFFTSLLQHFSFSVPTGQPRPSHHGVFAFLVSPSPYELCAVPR

In series [1], `O=C(Cc1ccccc1)Nc1cc(-c2csc(=O)[nH]2)ccc1NS(=O)(=O)c1cccs1` gave an IC50 of 3.5 µM.
In turn, `Cc1noc(C)c1-c1ccccc1` showed an inhibition in [2] of more than 50%. This molecule registered a GI50 with HT-29 of 22.5 µM. The IC50 in [1] was determined as 0.8 µM.
As for `Nc1cccc(-c2csc(=O)[nH]2)c1`, the IC50 in series [1] was found to be 42 µM.
In [1], `Nc1ccc(-c2csc(=O)[nH]2)cc1` showed an IC50 of 51 µM.
In series [2], `Nc1cc(NS(=O)(=O)c2cccs2)cc(-c2csc(=O)[nH]2)c1` yielded an inhibition of more than 50%. In the series with HT-29, this molecule showed a GI50 of 37.3 µM. Moreover, the IC50 in [1] was found to be 2.6 µM.
As for `O=c1[nH]c(-c2cccc(NS(=O)(=O)c3cccs3)c2)cs1`, the inhibition at 20 min, 10 µM at CYP2C19 stood at 36%; at CYP1A2, 16%; on CYP2C9 it was 34%; on CYP2D6, 22%; on CYP3A4 it was 17%. The microsomal CLint at 1 µM in series [3] stood at 120 µL/min/mg; in series [4] it was 24 µL/min/mg. Moreover, the IC50 in [1] amounted to 4.1 µM.
Take `O=c1[nH]c(-c2cccc(NS(=O)(=O)c3cccnc3)c2)cs1`: in series [1], the IC50 turned out to be 10 µM.
The molecule `O=c1[nH]c(-c2cccc(NS(=O)(=O)c3ccc(F)cc3)c2)cs1` came in with a GI50 in the series with HT-29 of 47.8 µM. The molecule further yielded an IC50 in series [1] of 3.7 µM.
In the case of `Nc1ccc(-c2csc(=O)[nH]2)cc1O`, the IC50 in series [1] amounted to 23.8 µM.
With `O=c1[nH]c(-c2cccc(NS(=O)(=O)Cc3ccccc3)c2)cs1`, the IC50 in series [1] was 4.1 µM.
Regarding `CCCC(=O)Nc1cc(-c2csc(=O)[nH]2)ccc1NS(=O)(=O)c1cccs1`, the IC50 in series [1] was 2.4 µM.
Still for that read-out and setting: the same measure for `COc1ccc(S(=O)(=O)Nc2cccc(-c3csc(=O)[nH]3)c2)cc1`: 4.4 µM; for `CCCC(=O)Nc1cc(NS(=O)(=O)c2cccs2)cc(-c2csc(=O)[nH]2)c1`: 0.79 µM.
As to `O=c1[nH]c(-c2ccc(NS(=O)(=O)c3cccs3)cc2)cs1`, in series [5], the inhibition turned out to be 38.6%.
On to `O=C(Nc1cc(NS(=O)(=O)c2cccs2)cc(-c2csc(=O)[nH]2)c1)c1cccs1`, for which the inhibition at 20 min, 10 µM was 39% on CYP2C19; 29% at CYP1A2; 41% on CYP2C9; 20% at CYP2D6; 8% at CYP3A4. Besides, the results for the microsomal CLint at 1 µM in series [3] and in series [4] were 52 µL/min/mg and 18 µL/min/mg, respectively.
In the series with HT-29, `O=C(Nc1cc(-c2csc(=O)[nH]2)ccc1NS(=O)(=O)c1cccs1)C1CCCC1` returned a GI50 of 63.6 µM. In addition, the 50% inhibitory concentration (IC50) in series [1] was found to be 2.5 µM.
In [1], `O=c1[nH]c(-c2cccc(NCCc3ccccc3)c2)cs1` came in with an IC50 of 22.8 µM. That is a double-digit micromolar value.
In series [5], `O=C(Nc1cc(-c2csc(=O)[nH]2)ccc1NS(=O)(=O)Cc1ccccc1)C1CCCC1` yielded an inhibition of 20.2%.
Turning to `O=c1[nH]c(-c2cccc(Cl)c2)cs1`, the IC50 in [1] is 24 µM.
`O=c1[nH]c(-c2cccc(NS(=O)(=O)c3cccc4cccnc34)c2)cs1` registered an inhibition in series [5] of 45.7%.
Molecule `O=C(CCc1ccccc1)Nc1cc(-c2csc(=O)[nH]2)ccc1NS(=O)(=O)c1cccs1` showed an IC50 in series [1] of 2.6 µM. That is a single-digit micromolar value.
In series [5], `O=C(Cc1ccccc1)Nc1cccc(-c2csc(=O)[nH]2)c1` returned an inhibition of 45.6%.
With `O=C(CCC1CCCCC1)Nc1cc(NS(=O)(=O)c2cccs2)cc(-c2csc(=O)[nH]2)c1`, the IC50 in series [1] came to 2.2 µM.
Regarding `O=c1[nH]c(-c2ccc(NS(=O)(=O)c3cccs3)c(O)c2)cs1`, in series [1], the IC50 came to 3.3 µM.
Take `O=C(CCc1ccccc1)Nc1cc(NS(=O)(=O)c2cccs2)cc(-c2csc(=O)[nH]2)c1`: in series [1], the IC50 worked out at 0.57 µM.
As to `Nc1cc(N)cc(-c2csc(=O)[nH]2)c1`, the IC50 in series [1] was found to be 50.7 µM.
